Laboratory results as given in PMC7495282 (British Journal of Clinical Pharmacology, 2020).
Read-outs that look alike come from different tables or passages of the source. Each block holds one compound with its values, some of them ahead of it.

Legend:
[1] = cited from earlier work
CYP3A5 = conditions: human liver microsomes and human CYP expression system; cited from earlier work
[2] = Study 2 safety and tolerability; type: in vivo, healthy Japanese subjects
In short: (§1)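 Healthy Japanese males, 20–45 y. Safety was assessed from adverse events, laboratory tests, vital signs (BP, pulse rate, body temperature) and 12-lead ECG. Adverse events were coded by MedDRA/J (versions 19.0 and 19.1) System Organ Class and Preferred Term. Safety set was all consenting subjects given at least 1 dose of any study drug.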

CYP3A4 = conditions: human liver microsomes and human CYP expression system; cited from earlier work
[3] = test system: breast cancer resistance protein; conditions: in vitro; cited from earlier work
[4] = cited from earlier work; remark: listed apart in the source
[5] = cited from earlier work; remark: listed apart in the source
[6] = Study 1 safety and tolerability; type: in vivo, healthy Japanese subjects; conditions: for Blood creatine phosphokinase increased, TEAE / Eosinophil count increased, TEAE / Rash, TEAE: n = 20
In short: as §1

[7] = esaxerenone 20 mg; ref unpublished data on file, Daiichi Sankyo Co., Ltd.; cited from earlier work
P‐glycoprotein (P‐gp) = conditions: in vitro; cited from earlier work
[8] = test system: mineralocorticoid receptor (MR); conditions: in vitro, cited from earlier work
[9] = Study 1: single-dose esaxerenone pharmacokinetics alone and with itraconazole; type: in vivo, healthy Japanese subjects
In short: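 Healthy Japanese males, 20–45 y, BMI 18.5–<25 kg m−2. Oral 2.5 mg tablet with 200 mL water, fasted (≥10 h before, 4 h after), on Day 1. CYP3A inhibitor 200 mg twice on Day 8, then once daily Days 9–16. Day 13 co-dose given fasted. Plasma sampled predose to 96 h, extracted by SPE, assayed by LC–MS/MS. Noncompartmental PK; GLSM ratios with 90% CI.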

[10] = type: in vivo, healthy Japanese subjects
In short: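 Healthy Japanese males, 20–45 y. Oral 5 mg, fasted, Day 1. CYP3A inducer 600 mg orally once daily before breakfast for 9 days from Day 8; Day 13 dose given fasted 2 h after inducer. Plasma taken predose to 96 h (1700 g, 10 min, 4 °C; stored ≤−20 °C). Parent and metabolites M1, M4, M11 by SPE–LC–MS/MS. Noncompartmental analysis; GLSM ratios, 90% CI.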

[11] = in the presence of ketoconazole; cited from earlier work
human MR = conditions: read-out: half-maximal inhibitory concentration for the transcriptional activity of human MR; in vitro; cited from earlier work
[12] = Study 2, esaxerenone 5 mg + rifampicin, n = 11
[13] = Study 2, esaxerenone 5 mg alone, n = 12
[14] = Study 1, esaxerenone 2.5 mg + itraconazole
[15] = Study 1, esaxerenone 2.5 mg alone
[16] = (esaxerenone + itraconazole)/(esaxerenone alone), 2.5 mg
[17] = esaxerenone 2.5 mg + itraconazole, n = 20
[18] = esaxerenone 2.5 mg single oral dose + itraconazole 200 mg, n = 20
[19] = esaxerenone 2.5 mg single oral dose, alone, n = 20
[20] = esaxerenone 2.5 mg, alone, n = 20
[21] = (esaxerenone + rifampicin)/(esaxerenone alone), 5 mg
[22] = coadministration with rifampicin vs esaxerenone alone
[23] = esaxerenone 5 mg + rifampicin, n = 11
[24] = esaxerenone 5 mg single oral dose + rifampicin 600 mg once daily, n = 11
[25] = esaxerenone 5 mg single oral dose, alone, n = 11
[26] = esaxerenone 5 mg, alone, n = 11

AUCinf GLSM ratio (90% CI) [9, 16]: 1.53 (1.45, 1.62) | Cmax GLSM ratio (90% CI) [9, 16]: 1.13 (1.05, 1.20) | AUCinf GLSM ratio (90% CI) ([9]; (esaxerenone + itraconazole)/(esaxerenone alone), 2.5 mg, listed as esaxerenone): 1.53 (1.45–1.62) | increase in esaxerenone Cmax ([9]; coadministration of itraconazole vs esaxerenone alone): 12.6% | AUCinf, GLSM [9, 17]: 976 ng·h/mL | Cmax, GLSM [9, 17]: 41.0 ng/mL | AUCinf, arithmetic mean (SD) [9, 18]: 996 (219) ng h mL^−1 | CL/F, arithmetic mean (SD) [9, 18]: 2.61 (0.477) L h^−1 | Cmax, arithmetic mean (SD) [9, 18]: 41.7 (8.46) ng mL^−1 | t1/2, arithmetic mean (SD) [9, 18]: 25.9 (4.21) h | tmax, median (range) [9, 18]: 2.00 (1.00–4.00) h | AUCinf, arithmetic mean (SD) [9, 19]: 648 (121) ng h mL^−1 | CL/F, arithmetic mean (SD) [9, 19]: 3.98 (0.696) L h^−1 | t1/2, arithmetic mean (SD) [9, 19]: 20.7 (3.96) h | tmax, median (range) [9, 19]: 2.25 (1.50–4.00) h | Cmax, arithmetic mean (SD) ([9]; esaxerenone 2.5 mg single oral dose, alone, n = 20, plasma): 36.7 (5.36) ng mL^−1 | AUCinf, GLSM [9, 20]: 637 ng·h/mL | Cmax, GLSM [9, 20]: 36.4 ng/mL | AUCinf GLSM ratio (90% CI) [10, 21]: 0.312 (0.297, 0.328) | Cmax GLSM ratio (90% CI) [10, 21]: 0.659 (0.599, 0.724) | decrease in esaxerenone Cmax [10, 22]: 34.1% | fold reduction of esaxerenone AUCinf [10, 22]: approximately 0.3 fold | AUCinf, GLSM [10, 23]: 350 ng·h/mL | Cmax, GLSM [10, 23]: 47.2 ng/mL | AUCinf, arithmetic mean (SD) [10, 24]: 351 (24.8) ng h mL^−1 | CL/F, arithmetic mean (SD) [10, 24]: 14.3 (1.01) L h^−1 | Cmax, arithmetic mean (SD) [10, 24]: 47.6 (6.22) ng mL^−1 | t1/2, arithmetic mean (SD) [10, 24]: 8.63 (1.67) h | tmax, median (range) [10, 24]: 2.50 (1.00–4.00) h | AUCinf, arithmetic mean (SD) [10, 25]: 1130 (150) ng h mL^−1 | CL/F, arithmetic mean (SD) [10, 25]: 4.50 (0.634) L h^−1 | t1/2, arithmetic mean (SD) [10, 25]: 16.6 (2.38) h | tmax, median (range) [10, 25]: 2.50 (1.50–3.50) h | Cmax, arithmetic mean (SD) ([10]; esaxerenone 5 mg single oral dose, alone, n = 11, plasma): 72.4 (10.1) ng mL^−1 | AUCinf, GLSM [10, 26]: 1121 ng·h/mL | Cmax, GLSM [10, 26]: 71.7 ng/mL
SMILES: Cc1c(C(=O)Nc2ccc(S(C)(=O)=O)cc2)cn(CCO)c1-c1ccccc1C(F)(F)F [Esaxerenone]
tolerability ([1]; both dosages (2.5 and 5 mg d^−1)): well tolerated | clinical efficacy vs eplerenone 50 mg d^−1 ([1]; esaxerenone 2.5 mg d^−1, essential hypertension): noninferior | clinical efficacy of 5 mg d^−1 dosage vs 2.5 mg d^−1 dosage ([1]; essential hypertension): superior | involvement of CYP3A5 in oxidative metabolism (CYP3A5): involved in the oxidative metabolism | serious AEs ([2]; Study 2): No serious AEs | Blood creatine phosphokinase increased, TEAE [2, 12]: 0 number of subjects (%) | Eosinophil count increased, TEAE [2, 12]: 1 (9.1) number of subjects (%) | Rash, TEAE [2, 12]: 0 number of subjects (%) | Blood creatine phosphokinase increased, TEAE [2, 13]: 0 number of subjects (%) | Eosinophil count increased, TEAE [2, 13]: 0 number of subjects (%) | Rash, TEAE [2, 13]: 1 (8.3) number of subjects (%) | subjects reporting TEAEs ([2]; Study 2, whole study): 2 subjects | safety and tolerability (in words) ([2]; administered concomitantly with rifampicin): safe and well tolerated | involvement of CYP3A4 in oxidative metabolism (CYP3A4): involved in the oxidative metabolism | substrate of breast cancer resistance protein [3]: substrate | proportion of unchanged drug excreted in faeces ([4]; 14C-labelled esaxerenone): 18.7% | proportion of unchanged drug excreted in urine ([4]; 14C-labelled esaxerenone): 1.6% | overall excretion rate of oxidised metabolites ([4]; metabolite profiles in faeces and urine): about 30 % of the total dose | absolute bioavailability [5]: approximately 90% | serious AEs ([6]; Study 1): No serious AEs | Blood creatine phosphokinase increased, TEAE [6, 14]: 0 number of subjects (%) | Eosinophil count increased, TEAE [6, 14]: 0 number of subjects (%) | Rash, TEAE [6, 14]: 0 number of subjects (%) | Blood creatine phosphokinase increased, TEAE [6, 15]: 1 (5.0) number of subjects (%) | Eosinophil count increased, TEAE [6, 15]: 0 number of subjects (%) | Rash, TEAE [6, 15]: 0 number of subjects (%) | subjects reporting TEAEs ([6]; Study 1, whole study): 1 subject | safety and tolerability (in words) ([6]; administered concomitantly with itraconazole): safe and well tolerated | mean plasma concentrations, Japanese vs Caucasian subjects [7]: similar | substrate of P-glycoprotein (P‐glycoprotein (P‐gp)): substrate | MR affinity relative to eplerenone ([8]; fold greater than eplerenone): 4 fold | MR affinity relative to spironolactone ([8]; fold greater than spironolactone): 76 fold

SMILES: COC(=O)[C@@H]1CC2=CC(=O)CC[C@]2(C)[C@@]23O[C@@H]2C[C@@]2(C)[C@@H](CC[C@@]24CCC(=O)O4)[C@H]13 [eplerenone]
increase in eplerenone exposure [11]: 5 fold | IC50 (human MR): 970 nM
